Experimental data reported in ChEMBL document CHEMBL5674881, “The therapeutic properties of resminostat for hepatocellular carcinoma” (2018).
Active and inactive are the calls of the source. No cut-off for these calls is given here.

Key:
[1] = test system: Hep 3B2; experiment: Downregulation of HDAC1 expression in human Hep3B cells at 80 nM incubated for 24 hrs in presence of 17-AAG by qRT-PCR analysis; type: functional, cell-based
[2] = test system: Hep 3B2; experiment: Anti-proliferative activity against human Hep3B cells assessed as decrease in STAT3 mRNA level at 80 nM incubated for 24 hrs in presence of SGBS CM by qRT-PCR analysis; type: functional, cell-based
[3] = test system: Hep 3B2; experiment: Anti-proliferative activity against human Hep3B cells assessed as reduced cell proliferation at 80 nM incubated for 24 hrs in presence of SGBS CM by Fluoro Fire-Blue ProViaTox assay; type: functional, cell-based
[4] = test system: Hep 3B2; experiment: Anti-proliferative activity against human Hep3B cells assessed as increase in IL-10 mRNA level at 80 nM incubated for 24 hrs in presence of SGBS CM by qRT-PCR analysis; type: functional, cell-based
[5] = test system: Hep 3B2; experiment: Anti-proliferative activity against human Hep3B cells assessed as reduced cell proliferation at 80 nM incubated for 24 hrs by Fluoro Fire-Blue ProViaTox assay; type: functional, cell-based
[6] = test system: Hep 3B2; experiment: Downregulation of BCL2 mRNA expression in human Hep3B cells at 80 nM incubated for 24 hrs in presence of 17-AAG by qRT-PCR analysis; type: functional, cell-based
[7] = test system: Hep 3B2; experiment: Downregulation of HSP90 mRNA expression in human Hep3B cells at 80 nM incubated for 24 hrs in presence of 17-AAG by qRT-PCR analysis; type: functional, cell-based
[8] = test system: Hep 3B2; experiment: Anti-proliferative activity against human Hep3B cells assessed as reduction in cell viability at 80 nM incubated for 24 hrs in presence of SC1 by Fluoro Fire-Blue ProViaTox assay relative to control; type: functional, cell-based
[9] = test system: Hep 3B2; experiment: Downregulation of HDAC expression in human Hep3B cells at 80 nM incubated for 24 hrs in presence of 17-AAG by qRT-PCR analysis; type: functional, cell-based
[10] = test system: Hep 3B2; experiment: Anti-proliferative activity against human Hep3B cells assessed as increase in Caspase 3 expression at 80 nM incubated for 24 hrs by qRT-PCR analysis; type: functional, cell-based
[11] = test system: Hep 3B2; experiment: Effect on human Hep3B cells assessed as reduction in HDAC1 mRNA level at 80 nM incubated for 24 hrs in presence of SGBS CM by qRT-PCR analysis; type: functional, cell-based
Procedure, shortened: (§1)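 Hep3B cells exposed to 30% conditioned medium from differentiated SGBS adipocytes, with or without 80 nM drug. HDAC1, 2 and 3 RNA given as fold change versus untreated cells or between treatments.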

[12] = test system: Hep 3B2; experiment: Effect on human Hep3B cells assessed as reduction of HDAC global activity at 80 nM incubated for 24 hrs in presence of SGBS CM by FluoroFire HDAC Activity Assay Kit relative to control; type: functional; design: scale not given: the % may be the effect or the level left
Procedure, shortened: (§2)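 Hep3B cells treated 24 h with 80 nM drug, alone or with 30% SGBS conditioned medium. Lysates made with lysis reagent (15 min, room temperature, shaking), spun, and supernatant used. Preincubated 20 min at 37°C, then Emerald substrate added for 1 h at 37°C. Fluorescence read at Ex 490/Em 525 nm. HeLa nuclear extract as positive control, HeLa extract with trichostatin A as negative control (n = 3).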

[13] = test system: Hep 3B2; experiment: Downregulation of ZFP64 mRNA expression in human Hep3B cells at 80 nM incubated for 24 hrs in presence of 17-AAG by qRT-PCR analysis
[14] = test system: Hep 3B2; experiment: Upregulation of BIM expression in human Hep3B cells at 80 nM incubated for 24 hrs by qRT-PCR analysis; type: functional, cell-based
Procedure, shortened: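 RNA levels of BCL-2, BIM, BAX and BAD measured in Hep3B cells after 24 h with 80 nM drug. Triplicates, three independent experiments, t-test.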

[15] = test system: Hep 3B2; experiment: Anti-proliferative activity against human Hep3B cells assessed as decrease in Cyclin D1 expression at 80 nM incubated for 24 hrs in presence of SGBS CM by qRT-PCR analysis; type: functional, cell-based
[16] = test system: Hep 3B2; experiment: Anti-proliferative activity against human Hep3B cells assessed as increase in cleaved Caspase 3/7 level at 80 nM incubated for 24 hrs in presence of SGBS CM by Tetraplex-Assay Kit analysis; type: functional, cell-based
Procedure, shortened: (§3)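 Hep3B seeded at 20000 cells/well overnight, then treated with 30% differentiated SGBS conditioned medium with or without resminostat 80 nM for 24 h. Tetraplex caspase substrate buffer added during treatment for real-time cleavage read-out: Caspase 3/7 at Ex 535/Em 620 nm, Caspase 8 at Ex 490/Em 525 nm, Caspase 9 at Ex 370/Em 450 nm. Compared with controls or between treatments; n = 3.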

[17] = test system: Hep 3B2; experiment: Anti-proliferative activity against human Hep3B cells assessed as decrease in VEGF mRNA level at 80 nM incubated for 24 hrs in presence of SGBS CM by qRT-PCR analysis; type: functional, cell-based
[18] = test system: Hep 3B2; experiment: Effect on human Hep3B cells assessed as reduction in HDAC3 mRNA level at 80 nM incubated for 24 hrs in presence of SGBS CM by qRT-PCR analysis; type: functional, cell-based; procedure, shortened: as §1
[19] = test system: Hep 3B2; experiment: Anti-proliferative activity against human Hep3B cells assessed as increase in p21 mRNA expression at 80 nM incubated for 24 hrs in presence of SGBS CM by qRT-PCR analysis; type: functional, cell-based
[20] = test system: Huh-7; experiment: Anti-proliferative activity against human Huh-7 cells assessed as reduced cell proliferation at 80 nM incubated for 24 hrs in presence of SGBS CM by Fluoro Fire-Blue ProViaTox assay; type: functional, cell-based
[21] = test system: Huh-7; experiment: Anti-proliferative activity against human Huh-7 cells assessed as reduced cell proliferation at 80 nM incubated for 24 hrs by Fluoro Fire-Blue ProViaTox assay; type: functional, cell-based
[22] = test system: Hep 3B2; experiment: Effect on human Hep3B cells assessed as reduction of HDAC global activity at 80 nM incubated for 24 hrs by FluoroFire HDAC Activity Assay Kit relative to control; type: functional; design: scale not given: the % may be the effect or the level left; procedure, shortened: as §2
[23] = test system: Hep 3B2; experiment: Anti-proliferative activity against human Hep3B cells assessed as increase in p27 mRNA expression at 80 nM incubated for 24 hrs in presence of SGBS CM by qRT-PCR analysis; type: functional, cell-based
[24] = test system: Hep 3B2; experiment: Anti-proliferative activity against human Hep3B cells assessed as cell proliferation at incubated for 24 hrs by Fluoro Fire-Blue ProViaTox assay; type: functional, cell-based; details: dose 20-100 nM
[25] = test system: Hep 3B2; experiment: Anti-proliferative activity against human Hep3B cells assessed as increase in cleaved Caspase 8 level at 80 nM incubated for 24 hrs in presence of SGBS CM by Tetraplex-Assay Kit analysis; type: functional, cell-based; procedure, shortened: as §3
[26] = test system: Hep 3B2; experiment: Anti-proliferative activity against human Hep3B cells assessed as reduction in cell viability at 80 nM incubated for 24 hrs in presence of doxorubicin by Fluoro Fire-Blue ProViaTox assay relative to control; type: functional, cell-based
[27] = test system: Hep 3B2; experiment: Anti-proliferative activity against human Hep3B cells assessed as increase in BIM mRNA level at 80 nM incubated for 24 hrs by qRT-PCR analysis; type: functional, cell-based
[28] = test system: Hep 3B2; experiment: Anti-proliferative activity against human Hep3B cells assessed as reduction in cell viability at 80 nM for 24 hrs in presence of GSK343 by Fluoro Fire-Blue ProViaTox assay relative to control; type: functional

CN(C)Cc1ccc(S(=O)(=O)n2ccc(/C=C/C(=O)NO)c2)cc1 [RESMINOSTAT]
Activity [1]: Active
Activity [2]: Active
Activity [3]: Active
Activity [4]: Active
Activity [5]: Active
Activity [6]: Active
Activity [7]: Active
Activity [8]: Active
Activity [9]: Active
Activity [10]: Active
Activity [11]: Active
Activity [12]: 52.67%
Activity [13]: Active
Activity [14]: Active
Activity [15]: Active
Activity [16]: Active
Activity [17]: Active
Activity [18]: Active
Activity [19]: Active
Activity [20]: Active
Activity [21]: Active
Activity [22]: 62.33%
Activity [23]: Active
Activity [24]: Dose-Dependent Effect
Activity [25]: Active
Activity [26]: Active
Activity [27]: Active
Activity [28]: 21.61%
